Our source for the EC50 and Inhibition values is ChEMBL document CHEMBL1150829, “Novel cytotoxic 4-phenylfuranocoumarins from Calophyllum dispar” (2001).

The subject of test [1] is KB. Nature of the test: Cytotoxicity against human KB cells after 72 hrs by neutral red staining. The format is functional. To be noted: read-out: ED50 (the source's name). The method, boiled down:
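Human nasopharyngeal carcinoma KB cells exposed in triplicate to five concentrations (50 to 0.01 µg/mL) of pure compound, or none, for 72 h at 37 °C. Living cells stained with neutral red and optical density read at 540 nm. ED50 is the concentration inhibiting cell growth to 50% of control.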

The subject of test [2] is KB. Description: Growth inhibition of human KB cells at 5 to 6 ug/mL after 72 hrs by neutral red staining. The format is functional.

In brackets after ≈: the same amount, converted by molar mass.

On to `CC(C)CC(=O)c1c(O)c2c(c3c(-c4ccccc4)cc(=O)oc13)O[C@H](C(C)(C)O)C2`, for which, in the test on KB [1], the EC50 was 9 µg/mL (≈ 21.3 µM). In the test with KB [2], the Inhibition (commonly how much of the control response was suppressed) is 50%.

In the test on KB [2], `CCCC(=O)c1c(O)c2c(c3c(-c4ccccc4)cc(=O)oc13)O[C@H](C(C)(C)O)C2` yielded an Inhibition of 50%.

On to `CCCC(=O)c1c2c(c3oc(=O)cc(-c4ccccc4)c3c1O)C[C@@H](C(C)(C)O)O2`, for which the EC50 with KB [1] was 6 µg/mL (≈ 14.7 µM). Same read-out and setting: the value for `CCC(C)C(=O)c1c2c(c3oc(=O)cc(-c4ccccc4)c3c1O)C[C@@H](C(C)(C)O)O2` (stereo not given in full) was 5 µg/mL (≈ 11.8 µM); that for `C=C(C)[C@@H]1Cc2c(c(C(=O)CC(C)C)c(O)c3c(-c4ccccc4)cc(=O)oc23)O1` was 40 µg/mL (≈ 98.9 µM). On to `CCC(C)C(=O)c1c(O)c2c(c3c(-c4ccccc4)cc(=O)oc13)O[C@H](C(C)(C)O)C2` (stereo not given in full), for which the EC50 with KB [1] was found to be 15 µg/mL (≈ 35.5 µM). Further, in the test on KB [2], the Inhibition is reported as 50%. On to `CC(C)CC(=O)c1c2c(c3oc(=O)cc(-c4ccccc4)c3c1O)C[C@@H](C(C)(C)O)O2` [CYCLOMAMMEISIN], for which the EC50 in the test on KB [1] was found to be 6 µg/mL (≈ 14.2 µM).

As to `COc1cccc2c1C(=O)c1c(O)c3c(c(O)c1C2=O)C[C@@](O)(C(=O)CO)C[C@@H]3O[C@H]1C[C@H](N)[C@H](O)[C@H](C)O1` [DOXORUBICIN], the EC50 in the test on KB [1] is 0.058 µg/mL (≈ 0.107 µM).
